Experimental findings from ChEMBL document CHEMBL1152619, “Synthesis and structure-activity relationships of dehydroaltenusin derivatives as selective DNA polymerase alpha inhibitors” (Bioorg Med Chem, 2009) are described below.

The nature of assay [1]: Inhibition of calf thymus DNA polymerase alpha by [3H]dTTP incorporation assay. Also noted: species or system Bos taurus. In a few lines: (§1)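 Enzymes: pol α immunoaffinity-purified from calf thymus; pol β purified from a recombinant rat pol β expression plasmid. Template-primer was poly(dA)/oligo(dT)12–18 (A/T = 2/1) with [³H]-dTTP as substrate. Inhibitor–enzyme premix was added to standard reaction mixture and incubated for 60 min at 37 °C. Remaining activity was expressed relative to the no-inhibitor control (100%).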

Assay [2] can be described thus: Selectivity index, ratio of IC50 for rat DNA polymerase beta to IC50 for calf thymus DNA polymerase alpha.
Another assay has as its target DNA polymerase beta (Rattus norvegicus, UniProt P06766). Kind of assay: Inhibition of rat DNA polymerase beta by [3H]dTTP incorporation assay. In short, it runs like this:
as §1

The species entered for the next assay is Bos taurus. Put plainly: Inhibition of calf thymus DNA polymerase alpha assessed as complete inhibition of enzyme activity at 4 uM by [3H]dTTP incorporation assay.
The target in assay [3] is Myosin light chain kinase, smooth muscle (Homo sapiens, UniProt Q15746). Put plainly: Inhibition of MLCK.

The structures appear in SMILES notation. Activity calls are given as the source filed them. The calls are words filed in the database; no cut-off is given here.

Sequence of Myosin light chain kinase, smooth muscle (Q15746 whole entry): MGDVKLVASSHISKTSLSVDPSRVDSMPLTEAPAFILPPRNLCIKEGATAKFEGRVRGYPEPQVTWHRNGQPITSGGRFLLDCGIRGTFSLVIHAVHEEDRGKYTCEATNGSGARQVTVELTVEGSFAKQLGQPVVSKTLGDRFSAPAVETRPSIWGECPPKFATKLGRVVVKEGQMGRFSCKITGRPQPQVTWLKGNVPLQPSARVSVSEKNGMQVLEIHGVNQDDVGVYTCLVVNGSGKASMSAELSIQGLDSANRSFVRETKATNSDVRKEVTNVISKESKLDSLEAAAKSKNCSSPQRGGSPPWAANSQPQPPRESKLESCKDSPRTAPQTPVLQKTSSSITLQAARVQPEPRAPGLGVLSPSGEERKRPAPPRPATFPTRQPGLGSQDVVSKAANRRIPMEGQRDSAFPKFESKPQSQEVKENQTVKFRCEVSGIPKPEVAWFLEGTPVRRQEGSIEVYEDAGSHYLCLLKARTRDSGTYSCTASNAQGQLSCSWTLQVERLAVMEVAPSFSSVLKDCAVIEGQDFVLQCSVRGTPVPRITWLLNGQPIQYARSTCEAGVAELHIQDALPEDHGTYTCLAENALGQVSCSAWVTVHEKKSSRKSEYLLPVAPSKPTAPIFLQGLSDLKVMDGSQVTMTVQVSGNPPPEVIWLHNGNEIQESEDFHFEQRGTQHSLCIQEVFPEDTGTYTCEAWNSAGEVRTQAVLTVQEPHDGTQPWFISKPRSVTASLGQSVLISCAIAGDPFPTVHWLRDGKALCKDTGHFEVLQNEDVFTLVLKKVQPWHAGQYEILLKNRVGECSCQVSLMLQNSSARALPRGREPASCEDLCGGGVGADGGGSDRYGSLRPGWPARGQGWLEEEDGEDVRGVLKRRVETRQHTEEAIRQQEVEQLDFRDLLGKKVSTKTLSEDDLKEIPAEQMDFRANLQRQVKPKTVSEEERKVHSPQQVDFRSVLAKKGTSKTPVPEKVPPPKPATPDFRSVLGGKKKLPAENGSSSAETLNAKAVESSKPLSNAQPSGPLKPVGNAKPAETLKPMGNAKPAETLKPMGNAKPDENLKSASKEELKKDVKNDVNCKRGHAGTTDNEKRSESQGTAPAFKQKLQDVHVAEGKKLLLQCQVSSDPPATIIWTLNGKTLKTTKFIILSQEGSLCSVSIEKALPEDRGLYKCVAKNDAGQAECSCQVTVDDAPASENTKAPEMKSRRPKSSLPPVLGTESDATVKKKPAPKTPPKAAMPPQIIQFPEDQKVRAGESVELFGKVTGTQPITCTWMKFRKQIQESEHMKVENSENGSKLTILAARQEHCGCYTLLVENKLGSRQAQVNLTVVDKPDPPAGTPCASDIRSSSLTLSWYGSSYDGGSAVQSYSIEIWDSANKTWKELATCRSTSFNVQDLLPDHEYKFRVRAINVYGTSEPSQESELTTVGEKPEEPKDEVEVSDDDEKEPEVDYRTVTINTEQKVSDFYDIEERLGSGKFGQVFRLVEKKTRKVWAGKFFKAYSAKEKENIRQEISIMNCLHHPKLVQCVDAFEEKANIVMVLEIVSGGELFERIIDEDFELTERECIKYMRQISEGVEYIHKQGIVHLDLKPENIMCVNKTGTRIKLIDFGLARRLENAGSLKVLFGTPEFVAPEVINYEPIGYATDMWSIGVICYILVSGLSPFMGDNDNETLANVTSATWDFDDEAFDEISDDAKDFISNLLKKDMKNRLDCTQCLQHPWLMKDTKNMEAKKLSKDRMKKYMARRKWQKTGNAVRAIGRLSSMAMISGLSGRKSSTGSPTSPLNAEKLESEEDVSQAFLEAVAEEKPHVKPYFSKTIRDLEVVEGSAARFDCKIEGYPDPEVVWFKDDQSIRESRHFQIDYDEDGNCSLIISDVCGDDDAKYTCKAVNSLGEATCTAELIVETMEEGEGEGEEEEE

Broadly, the IC50 is the concentration needed to halve the response being measured. Regarding `CCCCCCOc1cc(O)c2c(c1)C1=CC(=O)C(O)=CC1(C)OC2=O` (stereo not given), the IC50 result was “Dose-dependent effect” in assay [1], 0.09 µM in assay [1] (read-out: IC50) and 24 µM at DNA polymerase beta. Besides, the Ratio IC50 in assay [2] was determined as 267.

With `COc1cc(O)c2c(c1)C1=CC(=O)C(O)=CC1(C)OC2=O` (stereo not given) [DEHYDROALTENUSIN], the IC50 entry in assay [1] is “Dose-dependent effect”; in assay [1] (read-out: IC50) it was 0.68 µM; on DNA polymerase beta, 64 µM; in assay [3] it was 0.69 µM. For the same compound, the Ratio IC50 in assay [2] came out at 94.1. In the assay filed under Bos taurus, the outcome was Active.

For the compound `COc1cc(O)c2c(=O)oc3cc(O)c(O)cc3c2c1`, the IC50 in assay [1] (read-out: IC50) was more than 200 µM.

Regarding `CC12C=C(O)C(=O)C=C1c1cccc(O)c1C(=O)O2` (stereo not given), the figures for the IC50 entry (in assay [1]; in assay [1] (read-out: IC50); against DNA polymerase beta) were “Dose-dependent effect”, 0.24 µM and 89 µM, respectively. The Ratio IC50 in assay [2] is 371.

Turning to `COc1cc(O)c2c(=O)oc3cc(OCc4ccccc4)c(OCc4ccccc4)cc3c2c1`, the IC50 in assay [1] (read-out: IC50) was more than 200 µM.

Take `CCCCCCCCCCCCOc1cc(O)c2c(c1)C1=CC(=O)C(O)=CC1(C)OC2=O` (stereo not given): the values for the IC50 result (in assay [1]; in assay [1] (read-out: IC50); against DNA polymerase beta) were “Dose-dependent effect”, 0.06 µM and 11 µM, respectively. The Ratio IC50 in assay [2] amounted to 183.

`COc1cc(O)c2c(c1)C1=CC(=O)C=CC1(C)OC2=O` (stereo not given): the IC50 in assay [1] (read-out: IC50) is more than 200 µM.

In the case of `CC12C=C(O)C(=O)C=C1c1cc(O)cc(O)c1C(=O)O2` (stereo not given) [DESMETHYLDEHYDROALTENUSIN], the IC50 entry in assay [1] is “Dose-dependent effect”; in assay [1] (read-out: IC50), 0.89 µM; against DNA polymerase beta, 126 µM. In addition, in assay [2], the Ratio IC50 was determined as 142.

Regarding `CCCOc1cc(O)c2c(c1)C1=CC(=O)C(O)=CC1(C)OC2=O` (stereo not given), the values for the IC50 result (in assay [1]; in assay [1] (read-out: IC50); on DNA polymerase beta) were “Dose-dependent effect”, 0.18 µM and 35 µM, respectively. Besides, in assay [2], the Ratio IC50 came out at 194.

Turning to `CC12C=CC(=O)C=C1c1cccc(O)c1C(=O)O2` (stereo not given), the IC50 in assay [1] (read-out: IC50) is more than 200 µM.
